Assay results of several laboratories.
Each line is one published result; the experiments were not run side by side. In brackets after ≈: the same amount, converted by molar mass.

SMILES	target or system	test	test system	conditions	measurement	value
Cc1cc(=O)oc2ccc(-c3cc(-c4cccc(Cl)c4)nc(N)n3)c(O)c12	KB	cell growth or viability, MTT	–	8 µg/mL, 72 h	inhibition	5%
C[C@@H](c1ncncc1F)[C@](O)(Cn1cncn1)c1ccc(F)cc1F	Acanthamoeba quina	parasite growth, resazurin	–	7 days	IC50	24.1 µM
COc1ccc(-c2cc(-c3ccc4oc(=O)cc(C)c4c3O)nc(N)n2)cc1	KB	cell growth or viability, MTT	–	8 µg/mL, 72 h	inhibition	0%
COC(=O)COc1ccc(NC(=O)C2(c3ccc(Cl)cc3)CC2)cc1	U-937	cell growth or viability, ATP luminescence	–	72 h	GI50	3.9 µM
Clc1ccccc1C(c1ccccc1)(c1ccccc1)n1ccnc1	Fusarium solani	microbial growth, disc diffusion	–	20000 µg/mL	inhibition zone	23 mm
C[C@@H]1[C@H](O)[C@@H](C)/C=C/C=C/C=C/C=C/C=C/C=C/C=C/[C@H](O[C@@H]2O[C@H](C)[C@@H](O)[C@H](N)[C@@H]2O)C[C@@H]2O[C@](O)(C[C@@H](O)C[C@@H](O)[C@H](O)CC[C@@H](O)C[C@@H](O)CC(=O)O[C@H]1C)C[C@H](O)[C@H]2C(=O)O	Pichia kudriavzevii	microbial killing	ATCC6258	–	MFC	1.25 µg/mL (≈ 1.35 µM)
COC(=O)COc1ccc(NC(=O)C2(c3ccc(Cl)c(Cl)c3)CC2)cc1	U-937	cell growth or viability, ATP luminescence	–	72 h	GI50	3 µM
Cc1cc(=O)oc2ccc(-c3cc(-c4ccc(Cl)cc4)nc(N)n3)c(O)c12	KB	cell growth or viability, MTT	–	128 µg/mL, 72 h	inhibition	60%
CCCCCCCCCCCCCCN1CCN(CC(O)(Cn2cncn2)c2ccc(F)cc2F)CC1 (stereo not shown)	Pichia kudriavzevii	microbial growth, broth dilution	ATCC6258	48 h	MIC	0.975 µg/mL (≈ 1.88 µM)
COC(=O)COc1ccc(NC(=O)C2(c3cccc(C)c3)CC2)cc1	U-937	cell growth or viability, ATP luminescence	–	72 h	GI50	> 200 µM
CCCCCCCCN1CCN(CC(O)(Cn2cncn2)c2ccc(F)cc2F)CC1 (stereo not shown)	Pichia kudriavzevii	microbial growth, broth dilution	ATCC6258	48 h	MIC	7.8 µg/mL (≈ 17.9 µM)
Cc1cc(=O)oc2ccc(-c3cc(-c4ccc(Br)cc4)nc(N)n3)c(O)c12	KB	cell growth or viability, MTT	–	8 µg/mL, 72 h	inhibition	2%
COC(=O)COc1ccc(NC(=O)C2(c3ccccc3)CC2)cc1	U-937	cell growth or viability, ATP luminescence	–	72 h	GI50	4.2 µM
